Key:
[1] = system: Trypanosoma brucei gambiense; assay: Antitrypanosomal activity against Trypanosoma brucei gambiense GUTat 3.1 after 72 hrs by Alamar Blue assay; type: functional, organism-based; conditions: GUTat 3.1, 72 h
Method in brief: (§1)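 T. b. gambiense GUTat 3.1 was cultured in supplemented IMDM with 10% heat-inactivated FBS at 37 °C under 5.0% CO2/95% air. Parasites were seeded in 96-well plates, and compound in 5.0% DMSO was added for 72 h. Alamar Blue was then added for 3-6 h and fluorescence read (ex 528/20, em 590/35 nm). IC50 was obtained from the plate-reader software.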

Mus musculus = assay: Toxicity in ip dosed mouse measured over 72 hrs; type: organism-based; conditions: in vivo
Method in brief: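 Male mice, grouped, given graded intraperitoneal doses; watched continuously 6 h, then kept under observation to 72 h, monitored 4 times daily, with behavioural changes and deaths recorded. Humane endpoints applied, with CO2 euthanasia. Percentage death per dose converted to probits to derive LD50 (μM/kg); mortality rate = dead/group size ×100.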

Rattus norvegicus [2] = assay: Antiinflammatory activity in rat assessed as inhibition of carrageenan-induced paw edema at 100 mg/kg, po administered 1 hr followed by carrageenan challenge measured at 0.5 hrs by plethysmometer relative to control; type: functional
Method in brief: (§2)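 Rats dosed orally (test compounds 100 mg/kg; indomethacin reference 25 mg/kg). One hour later, 1% carrageenan suspension (0.05 mL/animal) was injected sub-plantar into the right hind paw. Paw size was measured by mercury-displacement plethysmometer, calibrated beforehand, at intervals after injection. Activity was calculated as percentage decrease in carrageenan-induced edema relative to control.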

Rattus norvegicus [3] = assay: Antiinflammatory activity in rat assessed as inhibition of carrageenan-induced paw edema at 100 mg/kg, po administered 1 hr followed by carrageenan challenge measured at 2 hrs by plethysmometer relative to control; type: functional; method in brief: as §2
Rattus norvegicus [4] = assay: Antiinflammatory activity in rat assessed as inhibition of carrageenan-induced paw edema at 100 mg/kg, po administered 1 hr followed by carrageenan challenge measured at 1 hr by plethysmometer relative to control; type: functional; method in brief: as §2
Rattus norvegicus [5] = assay: Antiinflammatory activity in rat assessed as inhibition of carrageenan-induced paw edema at 100 mg/kg, po administered 1 hr followed by carrageenan challenge measured at 3 hrs by plethysmometer relative to control; type: functional; method in brief: as §2
[6] = system: Trypanosoma brucei brucei; assay: Antitrypanosomal activity against Trypanosoma brucei brucei after 48 hrs by Alamar blue assay; type: functional, organism-based
Rattus norvegicus [7] = assay: Antiinflammatory activity in rat assessed as inhibition of carrageenan-induced paw edema at 25 mg/kg, po administered 1 hr followed by carrageenan challenge measured at 3 hrs by plethysmometer relative to control; type: functional; method in brief: as §2
Rattus norvegicus [8] = assay: Antiinflammatory activity in rat assessed as inhibition of carrageenan-induced paw edema at 25 mg/kg, po administered 1 hr followed by carrageenan challenge measured at 0.5 hrs by plethysmometer relative to control; type: functional; method in brief: as §2
Rattus norvegicus [9] = assay: Antiinflammatory activity in rat assessed as inhibition of carrageenan-induced paw edema at 25 mg/kg, po administered 1 hr followed by carrageenan challenge measured at 2 hrs by plethysmometer relative to control; type: functional; method in brief: as §2
Rattus norvegicus [10] = assay: Antiinflammatory activity in rat assessed as inhibition of carrageenan-induced paw edema at 25 mg/kg, po administered 1 hr followed by carrageenan challenge measured at 1 hr by plethysmometer relative to control; type: functional; method in brief: as §2
[11] = system: Trypanosoma brucei gambiense; assay: Antitrypanosomal activity against Trypanosoma brucei gambiense; type: functional, organism-based; method in brief: as §1

SMILES | IC50 [1] | LD50 (Mus musculus) | inhibition in vivo at 100 mg/kg (Rattus norvegicus [2]) | inhibition in vivo at 100 mg/kg (Rattus norvegicus [3]) | inhibition in vivo at 100 mg/kg (Rattus norvegicus [4]) | inhibition in vivo at 100 mg/kg (Rattus norvegicus [5]) | IC50 [6] | inhibition in vivo at 25 mg/kg (Rattus norvegicus [7]) | inhibition in vivo at 25 mg/kg (Rattus norvegicus [8]) | inhibition in vivo at 25 mg/kg (Rattus norvegicus [9]) | inhibition in vivo at 25 mg/kg (Rattus norvegicus [10]) | IC50 [11]
Nc1nc(N)nc(Nc2ccc([As]3SCC(CO)S3)cc2)n1 (stereo unspecified) [MELARSOPROL] | 0.005 µM | 8.75 µM/g |  |  |  |  |  |  |  |  |  | 
O=C(O)c1ccc(NC(=O)[C@@H]2CCCN2S(=O)(=O)c2ccc([N+](=O)[O-])cc2)cc1 | 0.002 µM | 8.65 µM/g | 42.1% | 50.1% | 45.9% | 52.3% |  |  |  |  |  | 
Cc1ccccc1S(=O)(=O)N1CC(O)C[C@H]1C(=O)Nc1ccc(C(=O)O)cc1 (stereo partly specified) | 0.157 µM | 9.98 µM/g | 38.6% | 23.4% | 21.2% | 25.3% |  |  |  |  |  | 
O=C(O)c1ccc(NC(=O)[C@@H]2CCCN2S(=O)(=O)c2ccccc2)cc1 | 0.159 µM | 10.06 µM/g | 23.6% | 29.4% | 26.3% | 31.1% |  |  |  |  |  | 
Cc1ccccc1S(=O)(=O)N1CCC[C@H]1C(=O)Nc1ccc(C(=O)O)cc1 | 0.134 µM | 13.09 µM/g | 35.8% | 36.3% | 39.4% | 40% |  |  |  |  |  | 
O=C(O)c1ccc(NC(=O)[C@@H]2CC(O)CN2S(=O)(=O)c2ccccc2)cc1 (stereo partly specified) | 0.16 µM | 12.07 µM/g | 33.9% | 27.3% | 24.7% | 1.85% |  |  |  |  |  | 
Cc1ccc(S(=O)(=O)N2CC(O)C[C@H]2C(=O)Nc2ccc(C(=O)O)cc2)cc1 (stereo partly specified) | 0.155 µM | 12.01 µM/g | 58% | 67.2% | 60% | 84% |  |  |  |  |  | 
O=C(O)c1ccc(NC(=O)[C@@H]2CC(O)CN2S(=O)(=O)c2ccc([N+](=O)[O-])cc2)cc1 (stereo partly specified) | 0.144 µM | 10.28 µM/g | 44.1% | 52.2% | 48.5% | 62.8% |  |  |  |  |  | 
CCCCN(CCCC)c1c([N+](=O)[O-])cc(S(=O)(=O)Nc2ccccc2)cc1[N+](=O)[O-] |  |  |  |  |  |  | 0.12 µM |  |  |  |  | 
Cc1ccc(S(=O)(=O)N2CCC[C@H]2C(=O)Nc2ccc(C(=O)O)cc2)cc1 | 0.101 µM | 11.92 µM/g | 28.8% | 36.3% | 31.5% | 35.3% |  |  |  |  |  | 
COc1ccc2c(c1)c(CC(=O)O)c(C)n2C(=O)c1ccc(Cl)cc1 [INDOMETHACIN] |  |  |  |  |  |  |  | 63.6% | 56.9% | 64.8% | 63.5% | 
CCS(=O)(=O)N1CCCc2cc(NS(=O)(=O)c3ccccc3F)ccc21 |  |  |  |  |  |  |  |  |  |  |  | 1.3 µM

— ChEMBL document CHEMBL4152268, “Synthesis of proline derived benzenesulfonamides: A potent anti-Trypanosoma brucei gambiense agent” (Eur J Med Chem, 2018)
